The text below walks through data of ChEMBL document CHEMBL1137537, “Novel oxotremorine-related heterocyclic derivatives: Synthesis and in vitro pharmacology at the muscarinic receptor subtypes” (Bioorg Med Chem, 2007).

A short description of experiment [1]: Agonist activity at muscarinic M2 receptor in electrically stimulated guinea-pig left atrium. As to conditions: Cavia porcellus, Cardiac atrium. The class given is functional, tissue-based.
The next experiment is filed under the species Cavia porcellus. The experiment is described as follows: Intrinsic activity at muscarinic M2 receptor in electrically stimulated guinea-pig left atrium relative to benthanechol. Particulars: Cardiac atrium. The class given is tissue-based. The procedure, abridged:
(§1)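 Intrinsic activity as ratio of compound's maximal response to that of reference full agonist (McN-A-343 for vas deferens, bethanechol for atrium and ileum), from cumulative concentration–response curves; mean of 6-8 experiments.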

In experiment [2] the target is T1, Muscarinic acetylcholine receptor M3 (Cavia porcellus, UniProt Q8VH26). The experiment is described as follows: Agonist activity at muscarinic M3 receptor in guinea-pig ileum. It is filed as functional, tissue-based. The procedure, abridged:
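Guinea-pig ileal segments 2–3 cm, 1.0 g tension, 37 °C Krebs-Henseleit with carbogen, 45 min equilibration; isometric contractions to cumulative agonist concentrations; pEC50 by least-squares linear regression; mean of 6-8 experiments.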

In experiment [3] the target is Muscarinic acetylcholine receptor M3 (Cavia porcellus) (UniProt Q8VH26). The experiment is described as follows: Intrinsic activity at muscarinic M3 receptor in guinea-pig ileum relative to benthanechol. The class given is tissue-based. The procedure, abridged: as §1
The nature of experiment [4]: Binding affinity to muscarinic M2 receptor in electrically stimulated guinea-pig left atrium. The class given is tissue-based, Cavia porcellus, Cardiac atrium. Summed up: (§2)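 Apparent affinity pKD: for full agonists by receptor inactivation with phenoxybenzamine (1-10 µM, 20-30 min); for partial agonists by McKay's method comparing curves with reference full agonist; mean of 6-8 experiments.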

Experiment [5] has as its target T1, Muscarinic acetylcholine receptor M3. Nature of the experiment: Binding affinity to muscarinic M3 receptor in guinea-pig ileum. The class given is tissue-based. The procedure, abridged: as §2
The target of experiment [6] is T2, Muscarinic acetylcholine receptor M2 (Homo sapiens, UniProt P08172).
T2 sequence (P08172 whole entry): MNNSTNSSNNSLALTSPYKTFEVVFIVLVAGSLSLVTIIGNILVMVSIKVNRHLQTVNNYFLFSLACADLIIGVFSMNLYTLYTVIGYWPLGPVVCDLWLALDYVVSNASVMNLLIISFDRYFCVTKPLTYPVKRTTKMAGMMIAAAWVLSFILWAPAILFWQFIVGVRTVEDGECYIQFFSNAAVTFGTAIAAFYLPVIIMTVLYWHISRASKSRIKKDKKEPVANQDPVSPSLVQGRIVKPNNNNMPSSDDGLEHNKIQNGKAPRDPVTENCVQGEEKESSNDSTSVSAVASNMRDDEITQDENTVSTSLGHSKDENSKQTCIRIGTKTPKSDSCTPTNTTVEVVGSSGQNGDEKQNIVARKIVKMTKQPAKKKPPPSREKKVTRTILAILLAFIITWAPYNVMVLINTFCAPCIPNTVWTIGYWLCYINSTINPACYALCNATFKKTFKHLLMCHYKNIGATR
Nature of the experiment: Displacement of [3H]QNB from human muscarinic M2 receptor expressed in CHO cells. It is filed as cell-based. Summed up: (§3)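 Membranes (10-50 µg protein) from stable CHO lines expressing human m2-m5, competed against 180 pM [3H]QNB in 50 mM Tris-HCl pH 7.4 with 1% DMSO; 120 min at 25 °C to equilibrium; nonspecific binding with 0.5 µM atropine; GF-C filtration, scintillation counting; IC50 by logistic fit, Ki via Cheng–Prusoff using saturation-derived KD (5–2500 pM [3H]QNB).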
A general note: In a radioligand displacement assay an active substance lowers the binding of a labelled ligand.

Experiment [7] concerns the target T3, Muscarinic acetylcholine receptor M5 (Homo sapiens, UniProt P08912).
T3 sequence (P08912 whole entry): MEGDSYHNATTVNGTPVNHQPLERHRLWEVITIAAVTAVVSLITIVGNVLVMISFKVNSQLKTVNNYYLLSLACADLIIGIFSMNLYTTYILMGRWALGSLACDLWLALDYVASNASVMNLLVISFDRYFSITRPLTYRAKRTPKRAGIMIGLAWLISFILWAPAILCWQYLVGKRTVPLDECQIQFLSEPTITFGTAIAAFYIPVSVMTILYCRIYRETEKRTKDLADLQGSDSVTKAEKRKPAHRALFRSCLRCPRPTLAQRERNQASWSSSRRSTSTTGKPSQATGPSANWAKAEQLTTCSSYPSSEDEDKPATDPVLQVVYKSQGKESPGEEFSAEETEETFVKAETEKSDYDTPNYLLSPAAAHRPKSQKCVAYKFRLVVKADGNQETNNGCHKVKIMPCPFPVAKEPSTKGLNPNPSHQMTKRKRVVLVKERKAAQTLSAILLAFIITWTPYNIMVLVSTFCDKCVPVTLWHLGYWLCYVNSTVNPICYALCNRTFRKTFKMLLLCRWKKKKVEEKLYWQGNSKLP
Nature of the experiment: Displacement of [3H]QNB from human muscarinic M5 receptor expressed in CHO cells. It is filed as cell-based.

Another experiment is filed under the species Oryctolagus cuniculus. The experiment is described as follows: Intrinsic activity at muscarinic M1 receptor in electrically stimulated New Zealand rabbit vas deferens relative to McN-A-343. It is filed as tissue-based. The procedure, abridged:
as §1

Experiment [8] deals with T4, Muscarinic acetylcholine receptor M1 (Homo sapiens, UniProt P11229).
T4 sequence (P11229 whole entry): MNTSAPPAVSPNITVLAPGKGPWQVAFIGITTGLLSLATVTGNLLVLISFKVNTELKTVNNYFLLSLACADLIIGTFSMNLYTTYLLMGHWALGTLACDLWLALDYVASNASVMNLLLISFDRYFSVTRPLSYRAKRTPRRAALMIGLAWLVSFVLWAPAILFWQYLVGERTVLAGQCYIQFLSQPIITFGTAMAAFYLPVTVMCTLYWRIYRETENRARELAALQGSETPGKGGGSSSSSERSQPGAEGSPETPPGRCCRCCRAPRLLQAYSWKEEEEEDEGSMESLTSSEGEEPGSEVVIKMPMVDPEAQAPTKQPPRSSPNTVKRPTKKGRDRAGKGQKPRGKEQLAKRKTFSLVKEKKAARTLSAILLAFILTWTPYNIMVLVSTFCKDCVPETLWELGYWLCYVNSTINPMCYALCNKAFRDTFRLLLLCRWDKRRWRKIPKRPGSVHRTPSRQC
The experiment is described as follows: biochemical. The class given is cell-based, CHO.

Experiment [9] has as its target Muscarinic acetylcholine receptor M3 (Homo sapiens, UniProt P20309). The experiment is described as follows: Displacement of [3H]QNB from human muscarinic M3 receptor expressed in CHO cells. The class given is cell-based.
The target of experiment [10] is T5, Muscarinic acetylcholine receptor M4 (Homo sapiens, UniProt P08173).
T5 sequence (P08173 whole entry): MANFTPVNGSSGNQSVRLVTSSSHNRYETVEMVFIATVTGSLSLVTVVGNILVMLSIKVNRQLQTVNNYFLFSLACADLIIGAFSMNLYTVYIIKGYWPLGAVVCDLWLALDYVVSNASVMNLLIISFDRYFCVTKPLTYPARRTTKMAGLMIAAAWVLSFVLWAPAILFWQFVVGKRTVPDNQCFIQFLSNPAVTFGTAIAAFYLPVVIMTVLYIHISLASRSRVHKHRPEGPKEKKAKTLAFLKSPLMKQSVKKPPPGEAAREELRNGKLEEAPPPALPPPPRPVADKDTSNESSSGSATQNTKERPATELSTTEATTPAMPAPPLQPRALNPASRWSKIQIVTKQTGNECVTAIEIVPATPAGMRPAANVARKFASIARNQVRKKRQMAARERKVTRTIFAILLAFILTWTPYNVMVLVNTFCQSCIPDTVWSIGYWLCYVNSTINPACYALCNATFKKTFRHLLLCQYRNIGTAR
The experiment is described as follows: Displacement of [3H]QNB from human muscarinic M4 receptor expressed in CHO cells. It is filed as cell-based. Summed up: as §3

Experiment [11] can be described thus: Antagonist activity at muscarinic M1 receptor in electrically stimulated New Zealand rabbit vas deferens. It is filed as functional, Oryctolagus cuniculus. The procedure, abridged: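 Antagonist mode: after 30 min incubation with test compound (10 nM–100 µM), concentration–response curve to full agonist (bethanechol or McN-A-343) repeated; pKB as molar concentration giving twofold EC50 shift, Furchgott's method; mean of 6-8 experiments.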

The nature of experiment [12]: Agonist activity at muscarinic M1 receptor in electrically stimulated New Zealand rabbit vas deferens. The class given is functional, tissue-based. As to conditions: Oryctolagus cuniculus.
Experiment [13] in a line: Binding affinity to muscarinic M1 receptor in electrically stimulated New Zealand rabbit vas deferens. It is filed as tissue-based, Oryctolagus cuniculus. The procedure, abridged:
as §2

Muscarinic acetylcholine receptor M3 (Cavia porcellus), sequence (Q8VH26 1-587): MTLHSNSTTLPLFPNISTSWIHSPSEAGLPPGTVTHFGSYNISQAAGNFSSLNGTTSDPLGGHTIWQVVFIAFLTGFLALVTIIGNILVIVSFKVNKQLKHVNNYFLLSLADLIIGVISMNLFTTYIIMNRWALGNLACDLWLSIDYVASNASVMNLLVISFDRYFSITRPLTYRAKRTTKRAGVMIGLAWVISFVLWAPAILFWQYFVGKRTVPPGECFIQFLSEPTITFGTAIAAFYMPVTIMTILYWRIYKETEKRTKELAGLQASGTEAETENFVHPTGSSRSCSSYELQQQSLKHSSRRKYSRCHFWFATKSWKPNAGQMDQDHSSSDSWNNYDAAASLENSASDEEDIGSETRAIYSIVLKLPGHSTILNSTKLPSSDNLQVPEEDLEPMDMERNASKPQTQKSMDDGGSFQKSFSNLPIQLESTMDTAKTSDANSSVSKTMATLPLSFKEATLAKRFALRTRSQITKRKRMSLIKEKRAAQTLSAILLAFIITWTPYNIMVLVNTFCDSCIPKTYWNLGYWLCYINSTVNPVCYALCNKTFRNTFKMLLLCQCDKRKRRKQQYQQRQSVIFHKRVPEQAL
T1 sequence (Q8VH26 whole entry): as the sequence (Q8VH26 1-587) above
Muscarinic acetylcholine receptor M3 (Homo sapiens, UniProt P20309), sequence (P20309 whole entry): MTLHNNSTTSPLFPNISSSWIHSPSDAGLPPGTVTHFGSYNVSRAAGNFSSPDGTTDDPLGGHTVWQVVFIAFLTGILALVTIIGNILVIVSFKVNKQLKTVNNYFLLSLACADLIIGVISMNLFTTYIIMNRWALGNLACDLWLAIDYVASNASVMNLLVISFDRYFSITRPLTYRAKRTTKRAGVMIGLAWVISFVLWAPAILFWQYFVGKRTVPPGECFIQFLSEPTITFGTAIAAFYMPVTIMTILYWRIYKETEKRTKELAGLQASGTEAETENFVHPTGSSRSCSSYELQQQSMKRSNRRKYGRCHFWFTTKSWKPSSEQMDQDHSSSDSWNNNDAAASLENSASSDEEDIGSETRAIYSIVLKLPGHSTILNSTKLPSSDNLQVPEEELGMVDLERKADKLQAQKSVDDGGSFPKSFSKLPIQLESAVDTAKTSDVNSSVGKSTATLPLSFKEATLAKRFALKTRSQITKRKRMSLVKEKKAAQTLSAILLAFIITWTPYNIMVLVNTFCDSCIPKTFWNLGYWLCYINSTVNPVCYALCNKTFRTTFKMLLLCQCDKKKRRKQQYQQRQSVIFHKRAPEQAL

A word on the EC50: it is the concentration needed to bring the measured effect to its halfway point. Low values mean greater potency, high ones weaker potency. The term pKd denotes the Kd on a negative log10 scale, so that one unit is a factor of ten. What is called Kd is the constant that tells how readily two partners part at equilibrium. For `CC(C[N+](C)(C)C)OC(N)=O` (stereo not drawn) [BETHANECHOL], the EC50 is 0.646 µM in experiment [1] and 0.427 µM in experiment [2]. Moreover, the Intrinsic activity (in the experiment filed under Cavia porcellus; in [3]) was 1 each time. The molecule also came in with a negative-log Kd (pKd) in experiment [4] of 5.37. In [5], the Kd was 12.6 µM.
Broadly, the Ki is the dissociation constant of the complex between target and ligand, obtained from inhibition or displacement. Lower therefore signals higher affinity. As for `C[N+]1(CC#CCN2OCCC2=O)CCc2ccccc2C1` (stereo not drawn), the Ki in [6] and in [7] was above 10 µM throughout.
A word on the pKb: it is the Kb on a negative log10 scale, so that one unit is a factor of ten. Read a low pKb as a large Kb. Turning to `C(#CCN1CCCCC1)COC1=NOCC1.O=C(O)C(=O)O`, the Intrinsic activity in the experiment filed under Oryctolagus cuniculus worked out at 0; in the experiment filed under Cavia porcellus, 0.6; in experiment [3], 1. For the same molecule, the Ki turned out to be 4.55 µM in experiment [8]; 0.876 µM in [6]; 3.92 µM in [9]; 6.04 µM in experiment [10]; 5.14 µM in [7]. The results for the EC50 in experiment [1] and in [2] were 1.1 µM and 1.78 µM, respectively. Further, the negative-log Kb (pKb) in [11] worked out at 5.91. Moreover, in experiment [4], the negative logarithm of the Kd (pKd) is 6.22. In [5], this molecule had a Kd of 21.9 µM.
Consider `Cc1cc(OCC#CC[N+]2(C)CCCC2)no1.[I-]`, for which the Intrinsic activity in the experiment filed under Oryctolagus cuniculus worked out at 0; in the experiment listed under Cavia porcellus it was 1; in experiment [3], 0.9. The Ki in experiment [8] stood at 7.68 µM; in [6], 2.04 µM; in [9], 7.39 µM; in experiment [10] it was 5.93 µM; in [7] it was 7.51 µM. In addition, the results for the EC50 in experiment [1] and in [2] were 0.251 µM and 0.55 µM, respectively. In experiment [11], this molecule displayed a pKb of 6.01. The same molecule had a pKd in experiment [4] of 6.72. In experiment [5], binding was put at a Kd of 1.66 µM.
In turn, `C[N+](C)(C)CC#CCOC(=O)Nc1cccc(Cl)c1.[Cl-]` yielded an Intrinsic activity in the experiment listed under Oryctolagus cuniculus of 1. The molecule further gave an EC50 in [12] of 0.398 µM. This molecule also came in with a pKd in experiment [13] of 7.2.
With `O=C1CCON1CC#CCN1CCCC1`, the Ki is 0.905 µM in experiment [8]; 0.07 µM in experiment [6]; 0.392 µM in experiment [9]; 0.222 µM in [10]; 0.51 µM in experiment [7].
For `C[N+]1(CC#CCOC2=NOCC2)CCc2ccccc21` (stereo not drawn), the Ki in experiment [8] is above 10 µM; in experiment [6] it was 4.1 µM; in experiment [9], 5.54 µM; in experiment [10] it was above 10 µM; in [7], above 10 µM.
As for `C[N+]1(CC#CCOC2=NOCC2)CCc2ccccc2C1` (stereo not drawn), the Ki is 6.96 µM in experiment [8]; 0.474 µM in experiment [6]; 0.887 µM in experiment [9]; 2.26 µM in experiment [10]; 5.66 µM in experiment [7].
Consider `C[N+]12CCC(CC1)/C(=N/OCC#CCOc1ccon1)C2.[I-]`, for which the Intrinsic activity in the experiment listed under Oryctolagus cuniculus worked out at 0.9; in experiment [3] it was 0.7. Also, the inhibitory constant (Ki) in experiment [6] and in experiment [7] was above 10 µM throughout. Besides, the results for the concentration giving a half-maximal response (EC50) in experiment [12], in experiment [1] and in experiment [2] were 4.27 µM, above 100 µM and 3.55 µM, respectively. Besides, the Kd in [5] was 9.33 µM. In addition, the pKd in [13] was determined as 3.82.
As to `O=C1CCON1CC#CCN1C2CCCC1CC2`, the Ki in experiment [6] and in experiment [7] was above 10 µM throughout.
For `C[N+]1(CC#CCN2OCCC2=O)CCc2ccccc21` (stereo not drawn), the Ki in [6] and in experiment [7] was above 10 µM in each case.
With `C[N+]1(CC#CCN2OCCC2=O)CCCCC1`, the Ki in experiment [6] and in [7] was above 10 µM throughout.
Consider `C(#CCOc1ccon1)CO/N=C1\CN2CCC1CC2.O=C(O)/C=C/C(=O)O`, for which the Intrinsic activity was found to be 0 in the experiment filed under Oryctolagus cuniculus, 0.7 in the experiment listed under Cavia porcellus and 0.9 in [3]. The EC50 in [1] was 3.09 µM; in [2], 1.02 µM. This molecule also showed a pKb in [11] of 5.85. The same molecule displayed a negative logarithm of the Kd (pKd) in experiment [4] of 5.97. Binding in experiment [5] was put at a Kd of 3.63 µM.
`O=C1CCON1CC#CCN1CCc2ccccc2C1`: the inhibition constant Ki in experiment [6] and in experiment [7] was above 10 µM throughout.
For the molecule `C(#CCN1CCc2ccccc2C1)COC1=NOCC1`, the Ki in [6] and in [7] was above 10 µM each time.
As to `CN(C)CC#CCOc1cc(-c2ccccc2)on1`, the Ki in experiment [6] and in [7] was above 10 µM throughout.
For `C(#CCN1CCc2ccccc21)COC1=NOCC1`, the inhibitory constant (Ki) in experiment [6] and in experiment [7] was above 10 µM in each case.
